Reference: ChEMBL document CHEMBL1142890, “Structure-antibacterial activity of arylcarbonyl- and arylsulfonyl-piperazine 5-triazolylmethyl oxazolidinones” (2007)
In brackets after ≈: the same amount, converted by molar mass.

Experiments:
Staphylococcus [1] = assay: Antimicrobial activity against methicillin-resistant coagulase-negative Staphylococcus by agar dilution method; type: functional
Summary of the method: (§1)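 Agar dilution per CLSI on Mueller-Hinton agar, test agents at 0.12 to 8 µg/ml; test compounds dissolved in 20% water in DMSO, linezolid in 40% water in ethanol, vancomycin in water. Clinical isolates inoculated at final 10^7 CFU/ml, incubated 35 °C for 18 h. MIC = lowest concentration completely inhibiting growth; reported as range across isolates.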

Enterococcus [2] = assay: Antimicrobial activity against vancomycin-resistant Enterococcus by agar dilution method; type: functional; summary of the method: as §1
Enterococcus [3] = assay: Antimicrobial activity against vancomycin-sensitive Enterococcus by agar dilution method; type: functional; summary of the method: as §1
Escherichia coli = assay: Antimicrobial activity against Escherichia coli ATCC 25922; type: functional
Streptococcus pneumoniae = assay: Antimicrobial activity against Streptococcus pneumoniae by agar dilution method; type: functional
Summary of the method: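 Agar dilution per CLSI on Mueller–Hinton agar holding drug dilutions from 0.12 to 8 µg/ml. Staphylococci and enterococci tested on plain MH agar, S. pneumoniae on MH agar with 5% sheep blood. Test compounds dissolved in 20% water in DMSO. Inoculum 10⁷ CFU/ml, incubated 35 °C for 18 h. MIC was the lowest concentration giving complete growth inhibition.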

Staphylococcus aureus [4] = assay: Antimicrobial activity against Staphylococcus aureus ATCC 25922 in presence of 50% human plasma […]; type: functional; conditions: ATCC 25923, Plasma, in the assay text read “ATCC 25923” for “ATCC 25922”
Summary of the method: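 S. aureus ATCC 25923 tested in Mueller–Hinton broth supplemented with 50% human plasma. Test compounds dissolved in 20% water in DMSO. Inoculum 10⁷ CFU/ml, incubated 35 °C for 18 h. MIC was the lowest concentration completely inhibiting growth.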

Staphylococcus aureus [5] = assay: Antimicrobial activity against methicillin-resistant Staphylococcus aureus by agar dilution method; type: functional; summary of the method: as §1
Staphylococcus aureus [6] = assay: Antimicrobial activity against Staphylococcus aureus ATCC 25923 by agar dilution method
Staphylococcus [7] = assay: Antimicrobial activity against methicillin-susceptible coagulase-negative staphylococcus by agar dilution method; type: functional; summary of the method: as §1
Haemophilus influenzae = assay: Antimicrobial activity against Haemophilus influenzae; type: functional
Moraxella catarrhalis = assay: Antimicrobial activity against Moraxella catarrhalis; type: functional
Staphylococcus aureus [8] = assay: Antimicrobial activity against methicillin-susceptible Staphylococcus aureus by agar dilution method; type: functional; summary of the method: as §1

O=C(c1ccncc1)N1CCN(c2ccc(N3C[C@H](Cn4ccnn4)OC3=O)cc2F)CC1
MIC (Staphylococcus [1]): 0.5 µg/mL (≈ 1.11 µM)
MIC (Enterococcus [2]): 0.5 µg/mL (≈ 1.11 µM)
MIC (Enterococcus [3]): 1 µg/mL (≈ 2.22 µM)
MIC (Escherichia coli): ≥ 8 µg/mL
MIC (Streptococcus pneumoniae): 1 µg/mL (≈ 2.22 µM)
MIC (Staphylococcus aureus [4]): 8 µg/mL
MIC (Staphylococcus aureus [5]): 0.5 µg/mL (≈ 1.11 µM)
MIC (Staphylococcus aureus [6]): 1 µg/mL (≈ 2.22 µM)
MIC (Staphylococcus [7]): 0.25 µg/mL (≈ 0.554 µM)
MIC (Haemophilus influenzae): ≥ 8 µg/mL
MIC (Moraxella catarrhalis): ≥ 8 µg/mL
MIC (Staphylococcus aureus [8]): 0.5 µg/mL (≈ 1.11 µM)

O=C1O[C@@H](Cn2ccnn2)CN1c1ccc(N2CCOCC2)c(F)c1
MIC (Staphylococcus [1]): 0.5 µg/mL (≈ 1.44 µM)
MIC (Enterococcus [2]): 1 µg/mL (≈ 2.88 µM)
MIC (Enterococcus [3]): 0.5 µg/mL (≈ 1.44 µM)
MIC (Escherichia coli): ≥ 8 µg/mL
MIC (Streptococcus pneumoniae): 0.5 µg/mL (≈ 1.44 µM)
MIC (Staphylococcus aureus [4]): 1 µg/mL
MIC (Staphylococcus aureus [5]): 0.5 µg/mL (≈ 1.44 µM)
MIC (Staphylococcus aureus [6]): 1 µg/mL (≈ 2.88 µM)
MIC (Staphylococcus [7]): 0.5 µg/mL (≈ 1.44 µM)
MIC (Haemophilus influenzae): ≥ 8 µg/mL
MIC (Moraxella catarrhalis): ≥ 8 µg/mL
MIC (Staphylococcus aureus [8]): 0.5 µg/mL (≈ 1.44 µM)

O=C(c1cccs1)N1CCN(c2ccc(N3C[C@H](Cn4ccnn4)OC3=O)cc2F)CC1
MIC (Staphylococcus [1]): 0.25 µg/mL (≈ 0.548 µM)
MIC (Enterococcus [2]): 0.5 µg/mL (≈ 1.1 µM)
MIC (Enterococcus [3]): 0.5 µg/mL (≈ 1.1 µM)
MIC (Escherichia coli): ≥ 8 µg/mL
MIC (Streptococcus pneumoniae): 0.25 µg/mL (≈ 0.548 µM)
MIC (Staphylococcus aureus [4]): 4 µg/mL
MIC (Staphylococcus aureus [5]): 0.5 µg/mL (≈ 1.1 µM)
MIC (Staphylococcus aureus [6]): 0.5 µg/mL (≈ 1.1 µM)
MIC (Staphylococcus [7]): 0.25 µg/mL (≈ 0.548 µM)
MIC (Haemophilus influenzae): ≥ 8 µg/mL
MIC (Moraxella catarrhalis): ≥ 8 µg/mL
MIC (Staphylococcus aureus [8]): 0.5 µg/mL (≈ 1.1 µM)

O=C1O[C@@H](Cn2ccnn2)CN1c1ccc(N2CCN(S(=O)(=O)c3ccccc3)CC2)c(F)c1
MIC (Staphylococcus [1]): 0.5 µg/mL (≈ 1.03 µM)
MIC (Enterococcus [2]): 0.5 µg/mL (≈ 1.03 µM)
MIC (Enterococcus [3]): 2 µg/mL (≈ 4.11 µM)
MIC (Escherichia coli): ≥ 8 µg/mL
MIC (Streptococcus pneumoniae): 1 µg/mL (≈ 2.06 µM)
MIC (Staphylococcus aureus [4]): 8 µg/mL
MIC (Staphylococcus aureus [5]): 0.5 µg/mL (≈ 1.03 µM)
MIC (Staphylococcus aureus [6]): 2 µg/mL (≈ 4.11 µM)
MIC (Staphylococcus [7]): 0.5 µg/mL (≈ 1.03 µM)
MIC (Haemophilus influenzae): ≥ 8 µg/mL
MIC (Moraxella catarrhalis): ≥ 8 µg/mL
MIC (Staphylococcus aureus [8]): 0.5 µg/mL (≈ 1.03 µM)

Cc1cccc(C(=O)N2CCN(c3ccc(N4C[C@H](Cn5ccnn5)OC4=O)cc3F)CC2)c1
MIC (Staphylococcus [1]): 0.25 µg/mL (≈ 0.538 µM)
MIC (Enterococcus [2]): 0.5 µg/mL (≈ 1.08 µM)
MIC (Enterococcus [3]): 0.5 µg/mL (≈ 1.08 µM)
MIC (Escherichia coli): ≥ 8 µg/mL
MIC (Streptococcus pneumoniae): 1 µg/mL (≈ 2.15 µM)
MIC (Staphylococcus aureus [4]): 8 µg/mL
MIC (Staphylococcus aureus [5]): 0.25 µg/mL (≈ 0.538 µM)
MIC (Staphylococcus aureus [6]): 0.5 µg/mL (≈ 1.08 µM)
MIC (Staphylococcus [7]): 0.25 µg/mL (≈ 0.538 µM)
MIC (Haemophilus influenzae): ≥ 8 µg/mL
MIC (Moraxella catarrhalis): ≥ 8 µg/mL
MIC (Staphylococcus aureus [8]): 0.25 µg/mL (≈ 0.538 µM)

O=C(c1ccc(Cl)cc1)N1CCN(c2ccc(N3C[C@H](Cn4ccnn4)OC3=O)cc2F)CC1
MIC (Staphylococcus [1]): 0.12 µg/mL (≈ 0.247 µM)
MIC (Enterococcus [2]): 0.5 µg/mL (≈ 1.03 µM)
MIC (Enterococcus [3]): 0.5 µg/mL (≈ 1.03 µM)
MIC (Escherichia coli): ≥ 8 µg/mL
MIC (Streptococcus pneumoniae): 1 µg/mL (≈ 2.06 µM)
MIC (Staphylococcus aureus [4]): 8 µg/mL
MIC (Staphylococcus aureus [5]): 0.25 µg/mL (≈ 0.516 µM)
MIC (Staphylococcus aureus [6]): 0.5 µg/mL (≈ 1.03 µM)
MIC (Staphylococcus [7]): 0.12 µg/mL (≈ 0.247 µM)
MIC (Haemophilus influenzae): ≥ 8 µg/mL
MIC (Moraxella catarrhalis): ≥ 8 µg/mL
MIC (Staphylococcus aureus [8]): 0.25 µg/mL (≈ 0.516 µM)

O=C(c1cccc([N+](=O)[O-])c1)N1CCN(c2ccc(N3C[C@H](Cn4ccnn4)OC3=O)cc2F)CC1
MIC (Staphylococcus [1]): 0.25 µg/mL (≈ 0.505 µM)
MIC (Enterococcus [2]): 0.5 µg/mL (≈ 1.01 µM)
MIC (Enterococcus [3]): 0.5 µg/mL (≈ 1.01 µM)
MIC (Escherichia coli): ≥ 8 µg/mL
MIC (Streptococcus pneumoniae): 0.25 µg/mL (≈ 0.505 µM)
MIC (Staphylococcus aureus [4]): 2 µg/mL
MIC (Staphylococcus aureus [5]): 0.25 µg/mL (≈ 0.505 µM)
MIC (Staphylococcus aureus [6]): 2 µg/mL (≈ 4.04 µM)
MIC (Staphylococcus [7]): 0.5 µg/mL (≈ 1.01 µM)
MIC (Haemophilus influenzae): ≥ 8 µg/mL
MIC (Moraxella catarrhalis): ≥ 8 µg/mL
MIC (Staphylococcus aureus [8]): 0.25 µg/mL (≈ 0.505 µM)

Cc1ccc(C(=O)N2CCN(c3ccc(N4C[C@H](Cn5ccnn5)OC4=O)cc3F)CC2)cc1
MIC (Staphylococcus [1]): 0.5 µg/mL (≈ 1.08 µM)
MIC (Enterococcus [2]): 0.5 µg/mL (≈ 1.08 µM)
MIC (Enterococcus [3]): 1 µg/mL (≈ 2.15 µM)
MIC (Escherichia coli): ≥ 8 µg/mL
MIC (Streptococcus pneumoniae): 2 µg/mL (≈ 4.31 µM)
MIC (Staphylococcus aureus [4]): 8 µg/mL
MIC (Staphylococcus aureus [5]): 0.5 µg/mL (≈ 1.08 µM)
MIC (Staphylococcus aureus [6]): 1 µg/mL (≈ 2.15 µM)
MIC (Staphylococcus [7]): 0.5 µg/mL (≈ 1.08 µM)
MIC (Haemophilus influenzae): ≥ 8 µg/mL
MIC (Moraxella catarrhalis): ≥ 8 µg/mL
MIC (Staphylococcus aureus [8]): 0.5 µg/mL (≈ 1.08 µM)

O=C(/C=C/c1ccccc1Cl)N1CCN(c2ccc(N3C[C@H](Cn4ccnn4)OC3=O)cc2F)CC1
MIC (Staphylococcus [1]): 0.25 µg/mL (≈ 0.489 µM)
MIC (Enterococcus [2]): 0.25 µg/mL (≈ 0.489 µM)
MIC (Enterococcus [3]): 0.5 µg/mL (≈ 0.979 µM)
MIC (Escherichia coli): ≥ 8 µg/mL
MIC (Streptococcus pneumoniae): 4 µg/mL (≈ 7.83 µM)
MIC (Staphylococcus aureus [4]): > 8 µg/mL
MIC (Staphylococcus aureus [5]): 0.25 µg/mL (≈ 0.489 µM)
MIC (Staphylococcus aureus [6]): 0.5 µg/mL (≈ 0.979 µM)
MIC (Staphylococcus [7]): 0.25 µg/mL (≈ 0.489 µM)
MIC (Haemophilus influenzae): ≥ 8 µg/mL
MIC (Moraxella catarrhalis): ≥ 8 µg/mL
MIC (Staphylococcus aureus [8]): 0.25 µg/mL (≈ 0.489 µM)

COc1ccc(C(=O)N2CCN(c3ccc(N4C[C@H](Cn5ccnn5)OC4=O)cc3F)CC2)cc1
MIC (Staphylococcus [1]): 1 µg/mL (≈ 2.08 µM)
MIC (Enterococcus [2]): 1 µg/mL (≈ 2.08 µM)
MIC (Enterococcus [3]): 1 µg/mL (≈ 2.08 µM)
MIC (Escherichia coli): ≥ 8 µg/mL
MIC (Streptococcus pneumoniae): 0.5 µg/mL (≈ 1.04 µM)
MIC (Staphylococcus aureus [4]): 8 µg/mL
MIC (Staphylococcus aureus [5]): 0.5 µg/mL (≈ 1.04 µM)
MIC (Staphylococcus aureus [6]): 2 µg/mL (≈ 4.16 µM)
MIC (Staphylococcus [7]): 0.5 µg/mL (≈ 1.04 µM)
MIC (Haemophilus influenzae): ≥ 8 µg/mL
MIC (Moraxella catarrhalis): ≥ 8 µg/mL
MIC (Staphylococcus aureus [8]): 1 µg/mL (≈ 2.08 µM)

O=C(C(=O)N1CCN(c2ccc(N3C[C@H](Cn4ccnn4)OC3=O)cc2F)CC1)c1cccs1
MIC (Staphylococcus [1]): 0.25 µg/mL (≈ 0.516 µM)
MIC (Enterococcus [2]): 0.25 µg/mL (≈ 0.516 µM)
MIC (Enterococcus [3]): 0.5 µg/mL (≈ 1.03 µM)
MIC (Escherichia coli): ≥ 8 µg/mL
MIC (Streptococcus pneumoniae): 0.25 µg/mL (≈ 0.516 µM)
MIC (Staphylococcus aureus [4]): 2 µg/mL
MIC (Staphylococcus aureus [5]): 0.25 µg/mL (≈ 0.516 µM)
MIC (Staphylococcus aureus [6]): 0.5 µg/mL (≈ 1.03 µM)
MIC (Staphylococcus [7]): 0.25 µg/mL (≈ 0.516 µM)
MIC (Haemophilus influenzae): ≥ 8 µg/mL
MIC (Moraxella catarrhalis): ≥ 8 µg/mL
MIC (Staphylococcus aureus [8]): 0.25 µg/mL (≈ 0.516 µM)

Cc1ccccc1C(=O)N1CCN(c2ccc(N3C[C@H](Cn4ccnn4)OC3=O)cc2F)CC1
MIC (Staphylococcus [1]): 0.5 µg/mL (≈ 1.08 µM)
MIC (Enterococcus [2]): 1 µg/mL (≈ 2.15 µM)
MIC (Enterococcus [3]): 1 µg/mL (≈ 2.15 µM)
MIC (Escherichia coli): ≥ 8 µg/mL
MIC (Streptococcus pneumoniae): 1 µg/mL (≈ 2.15 µM)
MIC (Staphylococcus aureus [4]): 8 µg/mL
MIC (Staphylococcus aureus [5]): 0.5 µg/mL (≈ 1.08 µM)
MIC (Staphylococcus aureus [6]): 2 µg/mL (≈ 4.31 µM)
MIC (Staphylococcus [7]): 0.5 µg/mL (≈ 1.08 µM)
MIC (Haemophilus influenzae): ≥ 8 µg/mL
MIC (Moraxella catarrhalis): ≥ 8 µg/mL
MIC (Staphylococcus aureus [8]): 0.5 µg/mL (≈ 1.08 µM)
